Source: PubChem BioAssay
NPY2 pot ag – human NPY-Y2 potentiation or agonism, primary screen. P49146. activation, % at 3.6 µM. cells expressing NPY-Y2, potentiator/agonist read-out. 220,000 compounds, 0.45% hits; in the data active = activation above about 27%;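 also: cells stimulated with NPY near EC25 plus isoproterenol at EC100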
NPY Y1 blocker – antagonists of human neuropeptide Y receptor Y1; inhibition, % at 3.6 µM; P25929; AID 1040; HEK293-CNG Y1 cells, membrane potential fluorescence; NPY at EC95, then isoproterenol; 200,000 compounds, 1% hits;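 active = inhibition above the campaign mean inhibition of all tested compounds plus 3 SD, cut at about 20% in these data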
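Material: Y1- and CNG-channel-expressing HEK293 cells / Probe or stimulus: NPY 25 nM then isoproterenol 1 µM plus Ro 20-1724 25 µM / Doses: 3.6 µM single dose, DMSO 0.4% / Schedule: compound incubation 1 h at room temperature, readout 45 min post-stimulation / Signal: membrane potential fluorescence / Benchmarks: isoproterenol-only wells as full block versus NPY-plus-isoproterenol wells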
S1P4 antag – antagonists of human S1P4 receptor | O95977 | S1P4-expressing cells, antagonist mode, reporter read-out | inhibition, % at 4.98 µM | 220,000 compounds, 0.26% hits | AID 1510; in the data active = inhibition above about 29%
Target sequence (O95977 whole entry, looked up): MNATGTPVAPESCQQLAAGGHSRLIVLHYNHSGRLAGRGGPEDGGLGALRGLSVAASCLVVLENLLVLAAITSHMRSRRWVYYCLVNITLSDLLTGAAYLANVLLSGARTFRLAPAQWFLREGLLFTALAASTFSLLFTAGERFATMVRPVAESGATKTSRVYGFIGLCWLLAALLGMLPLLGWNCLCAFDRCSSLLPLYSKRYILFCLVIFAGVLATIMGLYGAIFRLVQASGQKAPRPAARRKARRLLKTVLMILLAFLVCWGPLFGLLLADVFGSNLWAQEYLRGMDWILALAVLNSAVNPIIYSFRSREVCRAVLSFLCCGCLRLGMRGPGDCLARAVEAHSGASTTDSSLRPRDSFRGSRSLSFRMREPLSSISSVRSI
NPY-Y2 antag – NPY-Y2 (human) receptor antagonism; P49146; AID 793; NPY-Y2 expressing cells, antagonist mode; inhibition, % at 2.7 µM; 140,000 compounds, 0.99% hits; in the data active = inhibition above about 17%
S1P4 agonist – activates the human S1P4 receptor; AID 1509; 220,000 compounds, 0.35% hits; activation, % at 4.98 µM; O95977; S1P4-expressing cell line, agonist reporter assay; in the data active = activation above about 11%
NPY-Y1 PAM-ag – potentiators or agonists of human neuropeptide Y receptor Y1 | 220,000 compounds, 0.37% hits | NPY-Y1 expressing cells, potentiator/agonist activation | activation, % at 3.6 µM | P25929; in the data active = activation above about 33%, passing the limit was not always enough;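 also: cells stimulated with NPY at EC10 then isoproterenol at EC100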
NPY1 antag ctr – human NPY-Y1 antagonism in NPY-Y2 counter-screen; shares compounds with NPY-Y2 antag; cell-based NPY-Y1 antagonism counterscreen; inhibition, % at 3.6 µM; 710 compounds, 19% hits; AID 1256; in the data active = inhibition above about 20%;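 also: cells challenged with NPY then isoproterenol with cAMP sensed through a CNG channel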
NPY2 antag conf – human NPY-Y2 antagonism, confirmation. shares compounds with NPY-Y2 antag. HEK293 NPY-Y2 CNG channel, membrane potential fluorescence. inhibition, % at 2.8 µM. 710 compounds, 32% hits. AID 1257;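 active = mean inhibition of triplicate wells above the hit cutoff set in the primary screen, cut at about 17% in these data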
Large screens that a line does not name were inactive (follow-up assays come after a bar, where shown). In the library only some 2.4% were active in any assay of this set; here they are far more common.

CCCN(CC1CC1)C(=S)Nc1ccc(C(C)=O)cc1	none (no result: NPY-Y2 antag)
Cc1cc(C)nc(NC(=O)CSc2nc3ccccc3s2)n1	none
CCOC(=O)N1CCC(NC(=O)C2=CCN(S(=O)(=O)c3ccc(OC)cc3)CC2)CC1	none (no result: NPY Y1 blocker, NPY-Y2 antag)
O=C(COC(=O)c1ccc(-c2ccccc2)cc1)Nc1ccccc1-c1ccccc1	NPY-Y2 antag 31 | NPY1 antag ctr inactive | NPY2 antag conf 19
CCOC(=O)c1csc(COc2ccc(OC)cc2)n1	none (no result: NPY Y1 blocker, NPY-Y2 antag)
COc1ccc2c(c1)C(C)=CC(C)(C)N2C(=O)C(C)N1C(=O)c2ccccc2C1=O (configuration not stated)	none
O=C(COC(=O)c1ccc(CO)cc1)Nc1ccc(OC(F)F)cc1	none (no result: NPY-Y2 antag)
COc1ccc(-c2cn3cccnc3n2)cc1F	none
C#CCn1c(=NC(=O)c2cccs2)sc2cccc(OC)c21	NPY-Y2 antag 23.2 | NPY1 antag ctr inactive | NPY2 antag conf inactive
CCC(=O)Nc1ccc(-c2cc3ccccc3oc2=O)cc1	none (no result: NPY-Y2 antag)
O=C(COC(=O)c1cccc(Cl)c1)Nc1cc(Cl)ccc1Oc1ccccc1	NPY-Y2 antag 19.4 | NPY1 antag ctr inactive | NPY2 antag conf inactive
O=C(CN1CCCC1)N1CCCc2c1c(=O)oc1ccc(OCc3ccccc3)cc21	NPY-Y2 antag 19 | NPY1 antag ctr 23 | NPY2 antag conf 28
Cc1ccc(-n2cc(CNCCc3cscn3)c(-c3ccc(F)cc3)n2)cc1	none (no result: NPY-Y2 antag)
NS(=O)(=O)c1ccc(NNC(=O)c2sccc2Cl)cc1	none (no result: NPY Y1 blocker, NPY-Y2 antag)
O=C(c1ccccc1)N(Cc1cccnc1)C1(C(=O)Nc2ccccc2)CCCCC1	NPY-Y2 antag 18.9 | NPY1 antag ctr inactive | NPY2 antag conf inactive
CN(C)c1ccc(NC(=O)CN2CCC(O)(c3ccccc3)CC2)cc1	none (no result: NPY-Y2 antag)
Cc1ccc(S(=O)(=O)Nc2ccccc2C(=O)Nc2nc(-c3ccc(F)cc3)cs2)cc1	none
O=C(COC(=O)/C(=C/c1cccs1)c1cccs1)NC(c1ccccc1)c1ccccc1	none
CCn1cc(C(=O)O)c(=O)c2cnc(N3CCN(C(=S)Nc4ccccc4C(F)(F)F)CC3)nc21	none (no result: NPY Y1 blocker, NPY-Y2 antag)
c1ccc(-c2nc(CSc3nnc(-c4cccs4)o3)cs2)cc1	NPY-Y2 antag 20.2 | NPY1 antag ctr inactive | NPY2 antag conf 20.1
Clc1ccc(C2=Nn3c(nnc3-c3n[nH]c4c3CCC4)SC2)cc1Cl	NPY-Y2 antag 66.6 | NPY1 antag ctr inactive | NPY2 antag conf 17.9
Cc1cccc(NC(=O)CSc2nc3ccccc3o2)c1	NPY-Y2 antag 22.4 | NPY1 antag ctr inactive | NPY2 antag conf inactive
CC(=O)OC1CC(c2cc(C(C)(C)C)c(O)c(C(C)(C)C)c2)=NO1 (configuration not stated)	none (no result: NPY Y1 blocker, NPY-Y2 antag)
COc1ccccc1NC(=O)c1ccc(-c2ccc(Br)cc2)o1	NPY-Y2 antag 21 | NPY1 antag ctr 21 | NPY2 antag conf 43
CC(C)NCC(O)COCCOc1ccc(C(C)(C)C)cc1 (configuration not stated)	NPY-Y2 antag 24 | NPY1 antag ctr inactive | NPY2 antag conf inactive
CCCC(c1nnnn1C(C)(C)CC)N1CCN(C2CCCC2)CC1 (configuration not stated)	NPY-Y2 antag 25 | NPY1 antag ctr inactive | NPY2 antag conf inactive
COc1ccc(-n2cc(CNCC3CCOCC3)c(-c3cccc(F)c3)n2)cc1	none (no result: NPY-Y2 antag)
COc1ccc(-c2csc(N(CCCN3CCOCC3)C(=O)c3ccco3)n2)cc1	NPY-Y2 antag 18.3 | NPY1 antag ctr inactive | NPY2 antag conf inactive
O=C(Nc1ccc(Cl)cc1)c1csc(-c2ccccc2)n1	NPY-Y2 antag 20.0 | NPY1 antag ctr inactive | NPY2 antag conf 22.5
Oc1ccccc1CNc1ccc(Br)cn1	NPY-Y2 antag 151 | NPY1 antag ctr 26 | NPY2 antag conf 52
COc1ccc(NC(=O)c2n[nH]c(=O)c3ccccc23)cc1S(=O)(=O)N1CCCCC1	NPY-Y2 antag 27.1 | NPY1 antag ctr inactive | NPY2 antag conf 19.1
Cc1ccc(N2C(=O)c3ccccc3C2C(=O)c2cc(C)ccc2O)cc1 (configuration not stated)	NPY-Y2 antag 27.4 | NPY1 antag ctr 34.7 | NPY2 antag conf 37.6
O=C(Nc1ccccc1)c1ccc(-c2ccc(Br)cc2)o1	NPY-Y2 antag 29 | NPY1 antag ctr inactive | NPY2 antag conf inactive
COc1cccc(-c2nc(-c3ccc(NC(=O)Cc4ccccc4OC)cc3)no2)c1	NPY-Y2 antag 23 | NPY1 antag ctr inactive | NPY2 antag conf 115
N#Cc1cnn(-c2nc(SCc3ccccc3)nc3sc4c(c23)CCCC4)c1N	none
CC(=O)c1c(C)oc2ccc(N(C(C)=O)S(=O)(=O)c3cccc4cccnc34)cc12	none (no result: NPY Y1 blocker, NPY-Y2 antag)
CCC(c1nnnn1C1CCCCC1)N1CCN(C2CCCC2)CC1 (configuration not stated)	NPY-Y2 antag 27 | NPY1 antag ctr inactive | NPY2 antag conf inactive
CCOC(=O)c1ccccc1NC(=O)CSc1nnc(COc2ccccc2C)n1C	NPY-Y2 antag 18.6 | NPY1 antag ctr inactive | NPY2 antag conf inactive
COc1ccc(/C(=C/Nc2cccc(Br)c2)C(C)=O)cc1OC	none (no result: NPY-Y2 antag)
COC(=O)C(Cc1ccccc1)NC(=O)C12CC3CC(CC(C3)C1)C2 (configuration not stated)	none
COc1cccc(-c2nc(CS(=O)(=O)CC(=O)NCc3ccccc3OC)c(C)o2)c1	NPY-Y2 antag 22 | NPY1 antag ctr inactive | NPY2 antag conf inactive
O=C(CC1N=C(Cc2ccccc2)NNC1=O)N/N=C/c1ccc([N+](=O)[O-])cc1 (configuration not stated)	none (no result: NPY-Y2 antag)
O=C(COC(=O)/C=C/c1cccc(Cl)c1)Nc1ccccc1-c1ccccc1	NPY-Y2 antag 19 | NPY1 antag ctr 21 | NPY2 antag conf 30
COC(=O)c1cc2occc2n1Cc1nc(-c2ccccc2Cl)oc1C	NPY-Y2 antag 19.9 | NPY1 antag ctr inactive | NPY2 antag conf 20.4
O=C(COC(=O)CC(c1ccccc1)c1ccccc1)Nc1c(F)cccc1F	none
Cc1cccc(C)c1NC(=O)N1CCN(c2nc3ccccc3s2)CC1	none
Cc1ccc(-n2nnnc2SCC(=O)N2CC(=O)Nc3ccccc32)cc1	none
COC(=O)C(C)N(C(=O)c1ccc(C(=O)c2ccccc2)cc1)c1c(C)cccc1C (configuration not stated)	NPY-Y2 antag 19 | NPY1 antag ctr inactive | NPY2 antag conf inactive
c1ccc2c(c1)OCC(c1nnc3sc(-c4ccc5c(c4)OCO5)nn13)O2 (configuration not stated)	none
COc1ccccc1CCNCc1ccc(OC)c(OCc2ccccc2)c1	NPY-Y2 antag 20 | NPY1 antag ctr inactive | NPY2 antag conf 92
